According to ChEMBL document CHEMBL4316616, “Efficacy of TLR7 agonistic imidazoquinoline as immunochemotherapeutic agent against P. Berghei ANKA infected rodent host” (Bioorg Med Chem Lett, 2019):
Active and inactive are the calls of the source. The rule behind the calls is not given here.

Key:
Plasmodium berghei [1] = test: Antiparasitic activity against Plasmodium berghei ANKA infected in Laca mouse assessed as reduction in parasitemia at 10 mg/kg, po administered for 4 days measured up to day 15 by Giemsa-staining based assay; type: functional, organism-based
Plasmodium berghei [2] = test: Antiparasitic activity against Plasmodium berghei ANKA infected in Laca mouse assessed as parasitemia at 10 mg/kg, po administered for 4 days measured on day 17 by Giemsa-staining based assay; type: functional
Plasmodium berghei [3] = test: Antiparasitic activity against Plasmodium berghei ANKA infected in Laca mouse assessed as parasitemia at 10 mg/kg, po administered for 4 days measured on day 21 by Giemsa-staining based assay; type: functional
[4] = Toxicity in Laca mouse infected with Plasmodium berghei ANKA assessed as death at 10 mg/kg, po administered for 4 days measured after 21 days; type: organism-based; settings: in vivo, 504 h
Method in brief: (§1)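 Groups of 6 mice, infected i.p. on D0 with 1x10⁶ P. berghei ANKA parasitized RBCs. Chloroquine 10 mg/kg given orally in 0.2 mL/mouse daily D0–D3. Infected PBS-dosed and uninfected controls were included. Mice were followed for survival, with parasitemia checked on Giemsa-stained thin blood smears of individual mice.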

Plasmodium berghei [5] = test: Antiparasitic activity against Plasmodium berghei ANKA infected in Laca mouse assessed as reduction in CD3+ cell level in brain at 10 mg/kg, po administered for 4 days measured on day 10 by flow cytometry; type: functional, organism-based
Plasmodium berghei [6] = test: Antiparasitic activity against Plasmodium berghei ANKA infected in Laca mouse assessed as reduction in CD4+ cell level in brain at 10 mg/kg, po administered for 4 days measured on day 10 and 21 by flow cytometry; type: functional, organism-based
Plasmodium berghei [7] = test: Antiparasitic activity against Plasmodium berghei ANKA infected in Laca mouse assessed as reduction in CD8+ cell level in brain at 10 mg/kg, po administered for 4 days measured on day 10 by flow cytometry; type: functional, organism-based
Plasmodium berghei [8] = test: Antiparasitic activity against Plasmodium berghei ANKA infected in Laca mouse assessed as increase in Treg cell level in brain at 10 mg/kg, po administered for 4 days measured on day 10 by flow cytometry; type: functional, organism-based
[9] = Toxicity in Laca mouse infected with Plasmodium berghei ANKA assessed as death at 10 mg/kg, po administered for 4 days measured on day 21; type: organism-based; settings: in vivo, 96 h; method in brief: as §1
Plasmodium berghei [10] = test: Antiparasitic activity against Plasmodium berghei ANKA infected in Laca mouse assessed as increase in CD3+ cell level in spleen at 10 mg/kg, po administered for 4 days measured on day 10 by flow cytometry; type: functional, organism-based
Plasmodium berghei [11] = test: Antiparasitic activity against Plasmodium berghei ANKA infected in Laca mouse assessed as increase in serum IL-10 level at 10 mg/kg, po administered for 4 days measured on day 10 by sandwich ELISA; type: functional, organism-based
Plasmodium berghei [12] = test: Antiparasitic activity against Plasmodium berghei ANKA infected in Laca mouse assessed as decrease in serum TNFalpha level at 10 mg/kg, po administered for 4 days measured on day 10 by sandwich ELISA; type: functional, organism-based
Plasmodium berghei [13] = test: Antiparasitic activity against Plasmodium berghei ANKA infected in Laca mouse assessed as increase in serum IL-12 level at 10 mg/kg, po administered for 4 days measured on day 10 by sandwich ELISA; type: functional, organism-based
Plasmodium berghei [14] = test: Antiparasitic activity against Plasmodium berghei ANKA infected in Laca mouse assessed as increase in serum IL-27 level at 10 mg/kg, po administered for 4 days measured on day 10 by sandwich ELISA; type: functional, organism-based
Plasmodium berghei [15] = test: Antiparasitic activity against Plasmodium berghei ANKA infected in Swiss albino mouse assessed as reduction in parasitemia at 10 mg/kg, po by Peter's 4 day test; type: functional; parameters: scale not given: the % may be the effect or the level left
Plasmodium berghei [16] = test: Antimalarial activity against Plasmodium berghei ANKA infected in Swiss albino mouse assessed as reduction in parasitemia at 25 mg/kg, po for 4 days dosed 2 hrs post infection and measured 5 days post infection by Giemsa staining based Peter's 4 day test; type: functional; parameters: scale not given: the % may be the effect or the level left
Plasmodium berghei [17] = test: Antiparasitic activity against Plasmodium berghei ANKA infected in Laca mouse assessed as increase in IFN-gamma level in serum at 10 mg/kg, po administered for 4 days measured on day 10 by sandwich ELISA

## CCN(CC)CCCC(C)Nc1ccnc2cc(Cl)ccc12 (configuration not stated) [CHLOROQUINE]
Plasmodium berghei [1]
  Activity: Active
Plasmodium berghei [2]
  Activity: 5.99%
Plasmodium berghei [3]
  Activity: 10.76%
[4]
  Activity: Toxic
Plasmodium berghei [5]
  Activity: Active
Plasmodium berghei [6]
  Activity: Active
Plasmodium berghei [7]
  Activity: Active
Plasmodium berghei [8]
  Activity: Active
[9]
  Activity: Toxic
Plasmodium berghei [10]
  Activity: Active
Plasmodium berghei [11]
  Activity: Active
Plasmodium berghei [12]
  Activity: Active
Plasmodium berghei [13]
  Activity: Active
Plasmodium berghei [14]
  Activity: Active
Plasmodium berghei [15]
  Activity: 58.3%
Plasmodium berghei [16]
  Activity: 89.04%
Plasmodium berghei [17]
  Activity: Active
